The values below come from ChEMBL document CHEMBL4513216, “Probing the Open Global Health Chemical Diversity Library for Multistage-Active Starting Points for Next-Generation Antimalarials” (ACS Infect Dis, 2020).

The data set is described as follows: Toxicity liver stage against HepG2, at 10uM. It is filed as cell-based. Set-up: test concentration 10 uM, cell line HepG2-A16-CD81EGFP. The note with it: human, HepG2-A16-CD81EGFP cells; read-out: INHIBITION
In short, it runs like this:
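Uninfected HepG2-A16-CD81EGFP cells, 3 × 10^3 per well, 1536-well, plated on prespotted compound at 10 μM final, parasite-free screening media added to match infected plates; puromycin 10 μM positive, DMSO 0.5% negative; run in parallel with 48 h PbLuc assay at 37 °C, 5% CO2; viability by CellTiter-Glo luminescence, normalized to controls.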
Regarding `Cc1ncncc1C(=O)N1CCCC(Cc2nccs2)C1` (configuration not stated), the cytotoxicity at 10 µM was -9.13%.
The value for `Cc1cc(C(=O)Nc2ccc3oc(=O)n(CCN(C)C)c3c2)c(C)o1` was -2.22%; that for `CCN(Cc1ccccc1)C(=O)CN1CCCCC1Cn1cncn1` (configuration not stated) was 7.15%.
Take `CN(C)C(=O)Cc1ccc(NC(=O)NC2CCCCC2)cc1`: the cytotoxicity at 10 µM is -11.3%.
Next, `O=C(COc1ccc2c(c1)OCC2O)NCc1ccco1` (configuration not stated): 0.878%; `CCc1nnc(CN(C)Cc2cccc(C(=O)Nc3ccnn3C)c2)o1`: -3.7%.
The value for `CCOC(=O)N1CCCn2nc(C(=O)NCCN(C)C)cc2C1` was 3.13%; that for `CCC1CN(c2ncnc3nc[nH]c23)CCO1` (configuration not stated) was 19.5%; that for `CC(NCCCN1CCCC1=O)c1cc(Br)ccc1F` (configuration not stated) was 1.63%.
The value for `CCc1cc(NCC(N)=O)nc(N2CCCCC2)n1` was 9.95%; that for `CC(CNC(=O)NCCCc1cc(N)n(-c2ccccc2)n1)N(C)C` (configuration not stated) was 11.9%.
For `Cn1nc(C(C)(C)C)cc1NC(=O)CSc1nnc[nH]1`, the cytotoxicity at 10 µM was 0.353%.
The value for `Cc1cc(N2CCCC2c2cncc(N(C)C)n2)ncn1` (configuration not stated) was -15.2%.
Consider `CC(C)(C)CCN1CCN(c2snc(Cl)c2C#N)CC1`, for which the cytotoxicity at 10 µM was 38.1%.
As to `NC(=O)C1CCN(CCc2ccc(NC(=O)C3CC3)cc2)CC1`, the cytotoxicity at 10 µM was -7.72%.
The value for `CC(CO)NS(=O)(=O)c1cccc(C(C)C)c1` (configuration not stated) was -20%.
The value for `CSc1cc2c(cc1NC(=O)NCCn1ccnc1)OCCO2` was -8.28%; that for `CCc1ncnc2c1CCN(Cc1ccccn1)CC2` was 1.39%; that for `Cc1cc(C)nc(NCCC(=O)Nc2ccc(Cn3cncn3)cc2)n1` was -2.82%.
For `COCc1cn(CC2CCN(Cc3cc(C)[nH]n3)CC2)nn1`, the cytotoxicity at 10 µM is -2.44%.
Next, `Cc1ccc(CNC(=O)Nc2cc(C(F)(F)F)c[nH]c2=O)cn1`: -21.8%; `NC(=O)CN1CCC(NC(=O)Nc2nccs2)CC1`: -5.9%; `CCc1ncc(C(=O)N2CCCN(C3CCCCC3)CC2)cn1`: -5.1%.
Next, `Cc1ccc(CC(=O)NC(C)C(=O)N2CCS(=O)(=O)CC2)cc1` (configuration not stated): 1.73%; `CS(=O)(=O)N1CCC2(CC1)COC(COc1ccccn1)C2` (configuration not stated): 5.63%; `CCc1n[nH]c(C2CN(C(=O)c3nc(C)ncc3Cl)CCO2)n1` (configuration not stated): -7.25%.
The value for `Cc1cc(N(Cc2ccccn2)C2CC2)n2nc(C(F)(F)F)nc2n1` was -5.83%.
For `CS(=O)(=O)c1ccc2c(c1)N(C(=O)Cc1cccc(F)c1)CCC2`, the cytotoxicity at 10 µM came out at 14.9%.
Next, `CCN1CC[C@]2(CN(Cc3nccs3)C[C@H]2c2ccccc2)C1=O`: 4.89%.
For the molecule `O=C(CC1CC1)N1CCC2(COCc3cnc(N4CCOCC4)nc32)C1` (configuration not stated), the cytotoxicity at 10 µM was -82.1%.
The value for `Cc1nc(N2CCC(C(O)c3nccn3C)CC2)c2nc(C)oc2n1` (configuration not stated) was -2.22%; that for `COc1ccc(CN2CCc3[nH]nc(C(=O)N(C)C)c3C2)cc1` was 5.18%.
Next, `O=C(CSc1nc2n[nH]cc2c(=O)n1-c1ccccc1)N1CCOCC1`: -8.21%; `CCC(C(=O)NCc1cccnc1)N(c1cccc(C)c1)S(C)(=O)=O` (configuration not stated): 2.57%; `CC(C)(C)c1ccc(OCc2nc3c(c(=O)[nH]2)CCNC3)cc1`: 5.11%.
Regarding `CCN(Cc1ccc2c(c1)OCCO2)C(=O)NC(C)Cn1cccn1` (configuration not stated), the cytotoxicity at 10 µM was -10.6%.
Turning to `Cc1cc(CN2C[C@H](OCC3CCOCC3)[C@H]3COC[C@H]32)oc1C`, the cytotoxicity at 10 µM is 6.88%.
Turning to `Cc1ccc(NC2CCN(C(=O)COC3CCCCC3)CC2)nn1`, the cytotoxicity at 10 µM worked out at 5.94%.
As for `Cc1ccc(CNCC2CCN(CCO)CC2)cc1`, the cytotoxicity at 10 µM was -6.14%.
Take `Cn1nccc1-c1ccc2nc(C3CCNCC3)nn2c1`: the cytotoxicity at 10 µM is 10.3%.
As to `CCOc1cc(Cl)ccc1CNC(=O)N1CCCC(CO)C1` (configuration not stated), the cytotoxicity at 10 µM turned out to be 9.54%.
For `CCOC(=O)Cn1cnc2nc3n(c2c1=O)CCC3`, the cytotoxicity at 10 µM was -2.06%.
Consider `COc1ccc(CCNC(=O)NCC(O)c2cccc(F)c2)cc1` (configuration not stated), for which the cytotoxicity at 10 µM was -6.33%.
Next, `Fc1ccc(CNCC2Cn3nncc3CO2)cc1` (configuration not stated): 7.31%; `O=C(O)c1cc2c(nc1N1CCOCC1)CCN(C1CCOC1)CC2` (configuration not stated): 6.68%.
On to `c1cncc(C2=NOC3(CCN(Cc4c[nH]c5ccccc45)CC3)C2)c1`, for which the cytotoxicity at 10 µM came out at 9.49%.
Turning to `CNC(=O)Cn1nc(C(C)C)c2cnn(C(C)(C)C)c2c1=O`, the cytotoxicity at 10 µM is -7.67%.
The value for `C[C@@H]1CN(C(=O)CCCN2CCOCC2)C[C@@]1(O)C1CC1` was 4.39%.
On to `O=C(O)[C@]12CCCN(Cc3cccs3)C[C@H]1CN(c1ncccn1)C2`, for which the cytotoxicity at 10 µM was determined as 7.58%.
Next, `Cc1csc(CNc2ccc(-c3nc(C4CC4)no3)cn2)n1`: -16.2%; `CCOCCN1CCn2c(C)nnc2C1`: 3.34%; `Cn1[nH]c(C2CC2)c(-c2ccc3c(c2)OCO3)c1=N`: -47.5%.
For the molecule `Cc1nc(-c2ccsc2)ccc1C(=O)NCC(C)N1CCOCC1` (configuration not stated), the cytotoxicity at 10 µM was -3.92%.
The value for `CCOCC1CN(C(=O)COc2ccccc2C)Cc2ncn(C)c21` (configuration not stated) was 0.78%; that for `CC(C)n1ncc2cc(NC(=O)N3CCC(C(N)=O)C3)cnc21` (configuration not stated) was -1.85%; that for `CC(C)c1nc(CNc2ccc(N3CCC(CO)CC3)cn2)cs1` was -2.6%.
Next, `CCN1CCN(S(=O)(=O)N2CCc3ccccc3C2)[C@H]2CS(=O)(=O)C[C@H]21`: -4%.
Next, `COc1ccc([C@@H]2C[C@H](NC(C)=O)C[C@H](CCc3ccccc3)O2)cn1`: -3.13%; `CCn1cc(-c2nn3c(C(F)(F)F)nnc3s2)cn1`: -12.3%.
Take `Cc1nc(C)n(C2CCCN(C(=O)c3ccnc(N(C)C)c3)C2)n1` (configuration not stated): the cytotoxicity at 10 µM was -8.36%.
Next, `COCCC1COC2(CCN(C(=O)Cc3ccccc3)CC2)C1` (configuration not stated): -69.2%.
Next, `CCc1c(C)sc2nc3n(CCN(C)C)nc(SC)n3c(=O)c12`: 2.26%; `CC(C)(C)C1CCC(O)(CNC(=O)CCS(C)(=O)=O)CC1` (configuration not stated): 6.51%; `CCN(CC)c1nc2ccsc2c(=O)n1CCC(=O)NCc1ccco1`: 9.87%.
Next, `CN(Cc1csc(-c2cccs2)n1)CC(O)CO` (configuration not stated): -0.712%.
Turning to `CN(C)CCN1CCC(NC2CSCCc3ccccc32)CC1` (configuration not stated), the cytotoxicity at 10 µM was -8.77%.
The value for `CN1CCC2(COCCN(Cc3cccc(C#N)c3)C2)C1` (configuration not stated) was 0.0422%; that for `Oc1cc(C2CCCN(Cc3cccs3)C2)nc(-c2ccccn2)n1` (configuration not stated) was 29.5%; that for `CCc1ccc(OCC(O)CN2CCN(CC)CC2)cc1` (configuration not stated) was -6.54%.
Turning to `Cc1nn(C)c(N(C)C)c1CNCCCN(C(C)C)S(C)(=O)=O`, the cytotoxicity at 10 µM amounted to 1.07%.
As to `Cc1noc(CNc2cc3c(cc2Cl)NC(=O)CO3)n1`, the cytotoxicity at 10 µM came to 3.07%.
Next, `CC(=O)N1CC[C@H]2[C@H](C[C@@H](CN3CCCC3)N2c2nccs2)C1`: 1.84%; `O=C(c1ccc(O)c(Cl)c1)N(Cc1ccncc1)C1CC1`: -8.99%.
Next, `CC(NC1CCN(CCS(C)(=O)=O)CC1)c1ccc(Cl)cc1` (configuration not stated): -6.51%; `O=C1COc2cc(C(=O)NCc3ccc(Cl)s3)ccc2N1`: 1.55%.
Next, `N[C@@H]1c2ccccc2C2(CCN(c3cnc4ccccc4n3)CC2)[C@H]1O`: -2.45%; `COc1ccc(-c2c(C)nn3c(=N)c(C#N)n[nH]c23)cc1OC`: 8.29%; `O=C1CC(NS(=O)(=O)c2cccc(F)c2)CN1` (configuration not stated): -5.89%.
As for `CCC1CN(CC(=O)Nc2sccc2C#N)CCO1` (configuration not stated), the cytotoxicity at 10 µM was -9.29%.
Take `Cc1c[nH]c(CN2CCC3(CCCN(Cc4ccc(F)c(F)c4)C3)C2)n1` (configuration not stated): the cytotoxicity at 10 µM is -7.22%.
For `Cc1nc(C)c2c(n1)CCN(C(=O)C1(C#N)CC1)CC2`, the cytotoxicity at 10 µM is -102%.
The value for `CC(C)CN1C[C@@H]2C[C@H](C(=O)NCc3cccnc3)[C@H](C1)O2` was 2.5%; that for `COc1ccc2[nH]c(C[C@@H]3C[C@@H](C(C)C)[C@H](CN(C)C)C=C3C)nc2c1` was -0.626%; that for `Cc1ccc2c(n1)N(CCN(C)C)CCN(C(=O)c1cccs1)C2` was -69.8%.
Next, `CCCc1n[nH]c(C2CN(C(=O)c3n[nH]c4ccccc34)CCO2)n1` (configuration not stated): -1.39%; `Cc1cc(C)n(CCC(=O)N2CCCCC2c2nccs2)n1` (configuration not stated): 10.3%; `COc1ccccc1CC(=O)N1CCC(OCc2cccnc2)CC1`: 4.87%.
Next, `CCN1CCC2(C=C(C(=O)N(C)C)c3ccccc32)CC1`: -101%; `CN(C)C(=O)CN1C(=O)C[C@@H]2[C@@H]1CCN2Cc1cccc(C#N)c1`: -61.3%; `CCc1c(NCc2cccnc2)cnn1CC(C)C`: -0.625%.
With `Cc1ccc(CC(=O)N2CCCC(n3nc(C)cc3C)C2)cn1` (configuration not stated), the cytotoxicity at 10 µM is -8.54%.
Next, `CCc1cnc(NCCCN2CCC(O)CC2)nc1`: 3.44%; `CC(C)OC(=O)N1CCCC2(CCC(=O)N(CCc3c[nH]cn3)C2)C1` (configuration not stated): -3.73%; `Cc1nc(CN2CC[C@H]3[C@H]2CCN3c2nncs2)cs1`: 5.2%.
For `OC(CN(Cc1ccccc1)Cc1ccccn1)c1cccs1` (configuration not stated), the cytotoxicity at 10 µM came out at 0.174%.
Next, `COc1ccc(NC(=O)c2nc(C)sc2C(C)C)cn1`: 0.847%; `CC[C@H](Cn1ncc2ccccc2c1=O)NC(=O)c1ccccn1`: -4.27%.
